In general, solubility refers to the dissolved amount per volume that the medium holds. Low readings indicate a poorly soluble substance, high ones a readily soluble substance. The term IC50 denotes the concentration at which inhibition is half-maximal. Low values mean greater potency, high ones weaker potency. What is called logP is the decadic logarithm of the partition coefficient of the neutral form, usually between octanol and water.

Consider four compounds from ChEMBL document CHEMBL1148331, “Aziridinyldinitrobenzamides: synthesis and structure-activity relationships for activation by E. coli nitroreductase” (J Med Chem, 2004).

Series [1] can be described thus: Solubility in culture medium. The class given is physicochemical. An outline of the steps: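 Solubility limit (mM) determined in cell culture medium.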
The test system of the next series is WiDr-NTR. Put plainly: Growth inhibitory potency against NTR-Transfected (nitroreductase) human colon cell line known as WiDr-NTRneo cell line. The class given is functional, cell-based. An outline of the steps:
(§1)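 Log-phase cells were seeded in αMEM with 5% FBS at 50–800 cells/well and grown for 18 h. Prodrug was added from DMSO stock diluted in medium and left for 18 h, then washed out. Regrowth lasted 3 days for V79 and EMT6 lines and 4 days for WiDr and Skov3 lines. Cell density was read by sulforhodamine B staining. IC50 was interpolated as 50% of control absorbance on the same plate. Ratio = IC50 of parental (NTR-ve) line / IC50 of NTR-transfected line.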

The test system of series [2] is SK-OV-3. The experiment in a line: Ratio of growth inhibition of NTR-transfected human ovarian cell line to that of parental cell line (IC50 (NTR-)/IC50 (NTR+). The class given is functional. In outline: as §1
Series [3] concerns WiDr. Put plainly: Effective concentration of 10% cell survival for targets in WiDr MCL (multicellular layer) grown from targets. It counts as functional, Homo sapiens. An outline of the steps:
(§2)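 WiDr multicellular layers were grown on collagen-coated inserts for 6 days. Cocultures held 10% WiDr-NTRneo activators and 90% WiDr targets; the other layers held targets only. Layers were exposed to prodrug over a range of concentrations for 5 h at 37 °C, stirred, under 5% CO2/95% O2. Cells were plated clonogenically, with activators selected in 0.3 mg/mL G418. After 14 days, colonies of more than 50 cells were counted and the concentration giving 10% survival was derived.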

Series [4] concerns EMT6. Put plainly: Ratio of growth inhibition of NTR-transfected mouse mammary cell line to that of parental cell line (IC50 (NTR-)/IC50 (NTR+). The class given is functional. In outline: as §1
Series [5] relates to V79. The experiment in a line: Growth inhibitory potency against NTR-Transfected (nitroreductase) chinese hamster fibroblast known as V79-NTRpuro cell line. It counts as functional, cell-based. The conditions noted are these: Cricetulus griseus. In outline: as §1
Series [6] in a line: Partition coefficient (logP). The class given is physicochemical. The conditions noted are these: octanol/water; read-out: logP. An outline of the steps: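 Partition measured between n-octanol and water.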
Series [7] can be described thus: Ratio of growth inhibition of NTR-transfected human colon cell line to that of parental cell line (IC50 (NTR-)/IC50 (NTR+). The class given is functional. In outline: as §1
The test system of series [8] is WiDr. The experiment in a line: Effective concentration of 10% cell survival for targets in WiDr MCL (multicellular layer) cocultures. The class given is functional, Homo sapiens. An outline of the steps:
as §2

Series [9] concerns EMT6. Put plainly: Growth inhibitory potency against NTR-Transfected (nitroreductase) mouse mammary cell line known as EMT6-NTRpuro cell line. It counts as functional, cell-based. An outline of the steps: as §1
For series [10], the system named is Mus musculus. Put plainly: In vivo median growth delay against CD-1 nude mice bearing WiDr-nitroreductase tumors at a dose 1000 (umol/kg). It counts as functional.
Series [11] concerns V79. Put plainly: Effective concentration of 10% cell survival for targets in V79 MCL (multicellular layer) grown from targets. It counts as functional, Cricetulus griseus. An outline of the steps: (§3)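 V79 multicellular layers were grown on collagen-coated microporous inserts for 3 days, stirred, under 5% CO2/air. Cocultures held 3% V79-NTRpuro activators and 97% V79oua targets; the other layers held targets only. Layers were exposed to prodrug over a concentration range for 5 h at 37 °C under 5% CO2/95% O2. Cells were then plated clonogenically in 1 mM ouabain (targets) or 15 µM puromycin (activators). After 6 days, colonies of more than 50 cells were counted and the concentration giving 10% survival was taken.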

In series [12] the test system is V79. Put plainly: Effective concentration of 10% cell survival for activators in V79 MCL (multicellular layer) cocultures. It counts as functional, Cricetulus griseus. In outline:
as §3

Series [13] deals with SK-OV-3. Put plainly: Growth inhibitory potency against NTR-Transfected (nitroreductase) human ovarian cell line known as SKOV3-NTR neo cell line. It counts as functional, cell-based. In outline: as §1
Series [14] deals with Mus musculus. Put plainly: In vivo activity against WiDr-nitroreductase tumors in mice at a dose of 1000 (umol/kg); 2/7. It counts as functional.
Series [15] deals with V79. Put plainly: Effective concentration of 10% cell survival for targets in V79 MCL (multicellular layer) cocultures. It counts as functional, Cricetulus griseus. In outline: as §3
The subject of series [16] is WiDr. Put plainly: Effective concentration of 10% cell survival for activators in WiDr MCL (multicellular layer) cocultures. The class given is functional, Homo sapiens. In outline: as §2
Series [17] concerns Mus musculus. The experiment in a line: In vivo activity against WiDr-nitroreductase tumors in mice at a dose of 1000 (umol/kg); 1/7. The class given is functional.
The subject of series [18] is Mus musculus. The experiment in a line: In vivo activity against WiDr-nitroreductase tumors in mice at a dose of 178 (umol/kg); 0/3. The class given is functional.
Series [19] deals with Mus musculus. Put plainly: In vivo median growth delay against CD-1 nude mice bearing WiDr-nitroreductase tumors at a dose 178 (umol/kg). The class given is functional.
Series [20] deals with Mus musculus. The experiment in a line: In vivo activity against WiDr-nitroreductase tumors in mice at a dose of 178 (umol/kg); 4/7. It counts as functional.
For series [21], the system named is Mus musculus. Put plainly: In vivo activity against WiDr-nitroreductase tumors in mice at a dose of 300 (umol/kg); 1/7. It counts as functional.
In series [22] the test system is Mus musculus. Put plainly: In vivo median growth delay against CD-1 nude mice bearing WiDr-nitroreductase tumors at a dose 300 (umol/kg). The class given is functional.
The test system of series [23] is Mus musculus. Put plainly: In vivo activity against WiDr-nitroreductase tumors in mice at a dose of 300 (umol/kg); 0/7. It counts as functional.
For series [24], the system named is Mus musculus. The experiment in a line: In vivo activity against WiDr-nitroreductase tumors in mice at a dose of 1000 (umol/kg); 0/6. The class given is functional.

SMILES strings stand for the structures. ≈ marks a conversion by molar mass, not a printed value. Where only a bound is given, the exact number is not on record here.

In series [1], `O=C(NCC(O)CO)c1cc(N2CC2)c([N+](=O)[O-])cc1[N+](=O)[O-]` (stereo not given) showed a solubility of 22000 µM (≈ 7180 µg/mL). For the same compound, the IC50 in the series on WiDr-NTR came out at 3.7 µM; in the series on V79 [5], 0.71 µM; in the series on EMT6 [9], 1.1 µM; in the series on SK-OV-3 [13], 2.3 µM. In addition, the results for the Ratio (in the series on SK-OV-3 [2]; with EMT6 [4]; in series [7]) were 83.7, 86.5 and 49, respectively. Also, the T in the series with WiDr [3] was determined as 540 µM; in the series on V79 [11], 1595 µM. Further, the logP in series [6] is -1.04. Also, the Tc with WiDr [8] came to 320 µM; with V79 [15] it was 840 µM. The compound also returned a Growth delay in the series on Mus musculus [10] of more than 86 days. Also, the figures for the Ac with V79 [12] and in the series with WiDr [16] were 26 µM and 28 µM, respectively. Besides, the Cures in the series with Mus musculus [14] came to 2. In addition, the Deaths in the series with Mus musculus [17] was 1.

Turning to `O=C(NCCN1CCOCC1)c1cc([N+](=O)[O-])cc([N+](=O)[O-])c1N1CC1`, the solubility in series [1] was determined as 350 µM (≈ 128 µg/mL). For the same compound, the IC50 in the series on WiDr-NTR was 18 µM; with V79 [5], 7.3 µM; in the series with EMT6 [9], 3.4 µM; in the series on SK-OV-3 [13] it was 11 µM. Also, in the series on Mus musculus [18], the Cures is on record as 0. For the same compound, the values for the Ratio (with SK-OV-3 [2]; with EMT6 [4]; in series [7]) were more than 72, 177 and 32, respectively. For the same compound, the logP in [6] worked out at 0.11. The Growth delay in the series on Mus musculus [19] was -1 days. In the series with Mus musculus [20], this compound registered a Deaths of 4.

In turn, `O=C(NCCN1CCOCC1)c1cc(N2CC2)c([N+](=O)[O-])cc1[N+](=O)[O-]` registered a solubility in series [1] of 1800 µM (≈ 658 µg/mL). In addition, the IC50 worked out at 0.72 µM with WiDr-NTR, 0.15 µM with V79 [5], 0.053 µM with EMT6 [9] and 0.45 µM in the series on SK-OV-3 [13]. In the series with Mus musculus [21], this compound came in with a Cures of 1. For the same compound, the Ratio came to 1100 in the series on SK-OV-3 [2], 4020 in the series with EMT6 [4] and 183 in [7]. Moreover, the T in the series with WiDr [3] amounted to 680 µM; in the series with V79 [11], 1600 µM. The compound also gave a Growth delay in the series on Mus musculus [22] of 35 days. The logP in series [6] was determined as 0.31. In addition, the Tc in the series with WiDr [8] stood at 105 µM; in the series with V79 [15] it was 470 µM. The same compound showed a Deaths in the series on Mus musculus [23] of 0. Also, the Ac with V79 [12] is 11.5 µM; in the series on WiDr [16] it was 8.5 µM.

Compound `O=C(NCC(O)CO)c1cc([N+](=O)[O-])cc([N+](=O)[O-])c1N1CC1` (stereo not given) showed a solubility in series [1] of 2500 µM (≈ 816 µg/mL). Moreover, the IC50 with WiDr-NTR came out at 12.5 µM; in the series on V79 [5] it was 6.1 µM; in the series with EMT6 [9], 4.4 µM; with SK-OV-3 [13] it was 7.3 µM. The Ratio turned out to be 185 with SK-OV-3 [2], 252 in the series on EMT6 [4] and 71 in [7]. For the same compound, the logP in series [6] is -0.15. Besides, in the series with Mus musculus [10], the Growth delay stood at 8 days. In the series on Mus musculus [24], this compound returned a Cures of 0. This compound returned a Deaths in the series with Mus musculus [17] of 1.
